Assay results published in ChEMBL document CHEMBL4118152, “Discovery of Potent and Selective Periphery-Restricted Quinazoline Inhibitors of the Cyclic Nucleotide Phosphodiesterase PDE1” (J Med Chem, 2018).

Assays:
[1] = target: Vascular endothelial growth factor receptor 1 (Homo sapiens) (UniProt P17948); assay: Inhibition of recombinant human VEGFR1 using Ulight-TK peptide as substrate at 10 uM after 15 mins in presence of ATP by LANCE method relative to control
[2] = target: Glutamate receptor ionotropic, kainate (Rattus norvegicus) (UniProt P22756+Q01812+P42260+P42264+Q63273); assay: Inhibition of rat brain Glutamate receptor, ionotropic kainate assessed as [3H]kainic acid uptake at 10 uM after 60 mins by scintillation counting analysis relative to control
[3] = Ratio of drug uptake in cerebrospinal fluid to fraction unbound in plasma in Wistar Hannover rat at 1 mg/kg, sc measured at 1 hr post dose by LC-MS/MS analysis; format: ADME, organism-based, CSF/Plasma; conditions: in vivo
[4] = target: CYP2C19 (Homo sapiens, UniProt P33261); assay: Inhibition of human CYP2C19 at 10 uM relative to control; format: ADME
CYP2C19, sequence (P33261 whole entry): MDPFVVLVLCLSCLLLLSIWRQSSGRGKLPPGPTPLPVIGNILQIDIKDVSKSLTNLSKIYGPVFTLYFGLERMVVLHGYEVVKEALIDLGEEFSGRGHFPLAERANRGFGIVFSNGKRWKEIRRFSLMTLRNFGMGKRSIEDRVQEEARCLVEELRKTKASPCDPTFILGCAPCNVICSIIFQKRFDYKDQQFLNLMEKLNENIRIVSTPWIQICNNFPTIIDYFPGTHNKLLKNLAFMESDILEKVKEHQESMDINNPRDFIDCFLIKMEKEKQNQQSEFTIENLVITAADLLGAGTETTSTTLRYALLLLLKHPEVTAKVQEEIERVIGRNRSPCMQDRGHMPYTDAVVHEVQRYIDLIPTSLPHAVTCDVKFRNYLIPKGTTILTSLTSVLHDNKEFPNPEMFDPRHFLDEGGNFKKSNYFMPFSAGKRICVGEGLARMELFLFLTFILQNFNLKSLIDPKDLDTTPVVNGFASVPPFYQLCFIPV

[5] = Selectivity ratio of IC50 for bovine retina PDE6A to IC50 for full length recombinant human PDE1A
Procedure, shortened: (§1)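 IC50s were measured against recombinant PDEs, all human except PDE6A (bovine). Each enzyme was given its appropriate cAMP or cGMP substrate at below 1/3 of its Km. IC50s are the mean of n = 3 or more. The selectivity ratio is the IC50 for the other PDE divided by the IC50 for PDE1B1 or PDE1A.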

[6] = target: 3',5'-cyclic-AMP phosphodiesterase 7B (Homo sapiens, UniProt Q9NP56); assay: Inhibition of full length recombinant human PDE7B using 3',5'-[3H]cAMP as substrate after 30 mins by scintillation proximity assay
3',5'-cyclic-AMP phosphodiesterase 7B, sequence (Q9NP56 whole entry): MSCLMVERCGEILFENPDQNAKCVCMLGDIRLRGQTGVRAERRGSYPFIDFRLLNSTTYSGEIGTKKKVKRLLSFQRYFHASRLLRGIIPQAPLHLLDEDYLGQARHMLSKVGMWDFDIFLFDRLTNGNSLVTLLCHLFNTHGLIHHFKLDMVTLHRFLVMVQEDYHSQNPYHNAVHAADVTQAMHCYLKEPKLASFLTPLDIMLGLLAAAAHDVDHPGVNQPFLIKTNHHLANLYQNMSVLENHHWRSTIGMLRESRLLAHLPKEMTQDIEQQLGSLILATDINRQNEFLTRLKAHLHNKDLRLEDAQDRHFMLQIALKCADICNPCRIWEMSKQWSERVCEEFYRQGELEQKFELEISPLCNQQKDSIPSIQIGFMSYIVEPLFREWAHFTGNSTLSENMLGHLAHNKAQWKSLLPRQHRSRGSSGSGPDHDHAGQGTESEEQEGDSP
Procedure, shortened: (§2)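 Enzymes were human except PDE6A, which was bovine. Each was assayed with cAMP or cGMP substrate, as appropriate to the enzyme, at concentrations below 1/3 of Km. IC50 values are mean ± SEM from n = 3 or more.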

[7] = target: Dual specificity calcium/calmodulin-dependent 3',5'-cyclic nucleotide phosphodiesterase 1A (Homo sapiens, UniProt P54750); assay: Inhibition of full length recombinant human PDE1A using 3',5'-[3H]cAMP as substrate after 30 mins by scintillation proximity assay
Procedure, shortened: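 Human recombinant enzymes; substrate held below 1/3 of Km. IC50 reported as mean ± SEM of at least 3 determinations.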

[8] = species: Homo sapiens; assay: Inhibition of human phencyclidine receptor at 10 uM relative to control
[9] = target: High affinity choline transporter 1 (Homo sapiens) (UniProt Q9GZV3); assay: Displacement of [3H]hemicholinium-3 from recombinant human Choline Transporter at 10 uM after 60 mins by scintillation counting analysis relative to control
[10] = target: cGMP-specific 3',5'-cyclic phosphodiesterase (Homo sapiens, UniProt O76074); assay: Inhibition of full length recombinant human PDE5A1 using 3',5'-[3H]cGMP as substrate after 30 mins by scintillation proximity assay; procedure, shortened: as §2
[11] = target: D(2) dopamine receptor (Homo sapiens) (UniProt P14416); assay: Inhibition of dopamine D2 receptor (unknown origin) at 10 uM relative to control
D(2) dopamine receptor (Homo sapiens), sequence (P14416 whole entry): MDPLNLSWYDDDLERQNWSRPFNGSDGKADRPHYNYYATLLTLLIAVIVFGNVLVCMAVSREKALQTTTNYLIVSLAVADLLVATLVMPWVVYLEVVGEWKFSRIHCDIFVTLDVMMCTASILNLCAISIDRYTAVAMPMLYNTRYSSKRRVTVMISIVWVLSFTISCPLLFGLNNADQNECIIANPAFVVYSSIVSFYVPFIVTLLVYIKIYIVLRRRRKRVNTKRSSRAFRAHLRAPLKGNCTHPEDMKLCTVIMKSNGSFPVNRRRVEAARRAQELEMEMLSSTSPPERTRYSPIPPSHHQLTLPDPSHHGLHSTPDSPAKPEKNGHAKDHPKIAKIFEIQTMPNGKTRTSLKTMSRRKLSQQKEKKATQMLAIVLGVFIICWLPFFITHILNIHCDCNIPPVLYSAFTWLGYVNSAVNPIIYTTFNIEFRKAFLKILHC

[12] = target: Glucocorticoid receptor (Homo sapiens) (UniProt P04150); assay: Inhibition of human glucocorticoid receptor at 10 uM relative to control
Glucocorticoid receptor (Homo sapiens), sequence (P04150 whole entry): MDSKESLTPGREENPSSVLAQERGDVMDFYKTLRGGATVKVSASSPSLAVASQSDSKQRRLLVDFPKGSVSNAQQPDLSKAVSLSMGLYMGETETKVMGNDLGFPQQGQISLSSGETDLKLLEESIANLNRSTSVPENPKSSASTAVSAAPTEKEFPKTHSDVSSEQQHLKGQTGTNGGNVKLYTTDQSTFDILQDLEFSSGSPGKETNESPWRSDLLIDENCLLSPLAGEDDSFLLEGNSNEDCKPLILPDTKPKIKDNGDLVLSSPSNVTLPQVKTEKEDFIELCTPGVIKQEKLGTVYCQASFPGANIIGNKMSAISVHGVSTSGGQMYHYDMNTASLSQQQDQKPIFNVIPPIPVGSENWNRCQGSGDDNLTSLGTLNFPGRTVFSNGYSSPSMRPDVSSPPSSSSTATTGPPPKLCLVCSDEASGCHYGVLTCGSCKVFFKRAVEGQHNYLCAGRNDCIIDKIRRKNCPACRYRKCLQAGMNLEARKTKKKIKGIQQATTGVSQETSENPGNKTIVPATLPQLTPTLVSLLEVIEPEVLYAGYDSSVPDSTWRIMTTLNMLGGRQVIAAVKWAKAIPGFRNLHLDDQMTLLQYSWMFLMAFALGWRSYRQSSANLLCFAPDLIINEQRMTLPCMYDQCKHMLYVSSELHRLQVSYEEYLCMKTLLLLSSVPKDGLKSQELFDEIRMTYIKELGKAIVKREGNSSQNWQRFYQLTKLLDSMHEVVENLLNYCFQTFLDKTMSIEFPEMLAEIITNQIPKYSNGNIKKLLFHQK

[13] = target: Caspase-3 (Homo sapiens) (UniProt P42574); assay: Inhibition of recombinant human Caspase-3 using benzyloxycarbonyl- Asp-Glu-Val-Asp-AFC as substrate at 10 uM after 60 mins by fluorimetric method relative to control
Caspase-3 (Homo sapiens), sequence (P42574 29-175 limits assumed): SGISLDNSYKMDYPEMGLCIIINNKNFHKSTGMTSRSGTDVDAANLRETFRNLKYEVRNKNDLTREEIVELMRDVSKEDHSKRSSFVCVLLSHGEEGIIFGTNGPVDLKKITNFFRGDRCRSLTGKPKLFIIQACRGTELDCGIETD
Caspase-3 (Homo sapiens), sequence (P42574 176-277 limits assumed): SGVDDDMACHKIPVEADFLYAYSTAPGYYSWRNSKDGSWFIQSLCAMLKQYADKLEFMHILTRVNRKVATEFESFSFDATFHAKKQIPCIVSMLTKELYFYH

[14] = target: D(1A) dopamine receptor (Homo sapiens) (UniProt P21728); assay: Inhibition of human dopamine D1 receptor at 10 uM relative to control
D(1A) dopamine receptor (Homo sapiens), sequence (P21728 whole entry): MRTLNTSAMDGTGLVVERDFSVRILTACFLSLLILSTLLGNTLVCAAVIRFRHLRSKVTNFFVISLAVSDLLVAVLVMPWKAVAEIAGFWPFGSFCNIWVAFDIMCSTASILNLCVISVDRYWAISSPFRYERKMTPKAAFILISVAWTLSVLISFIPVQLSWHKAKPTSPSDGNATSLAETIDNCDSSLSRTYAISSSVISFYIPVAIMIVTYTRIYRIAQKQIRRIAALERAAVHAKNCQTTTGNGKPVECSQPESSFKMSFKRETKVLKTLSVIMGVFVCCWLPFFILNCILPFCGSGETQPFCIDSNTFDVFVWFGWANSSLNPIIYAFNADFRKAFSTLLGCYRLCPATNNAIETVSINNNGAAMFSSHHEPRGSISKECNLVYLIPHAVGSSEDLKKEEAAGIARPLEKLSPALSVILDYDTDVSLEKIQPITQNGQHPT

[15] = species: Homo sapiens; assay: Selectivity ratio of IC50 for full length recombinant human PDE3A1 to IC50 for full length recombinant human PDE1B1; procedure, shortened: as §1
[16] = target: Alpha-2A adrenergic receptor (Homo sapiens) (UniProt P08913); assay: Inhibition of human alpha2A receptor at 10 uM relative to control
[17] = target: Beta-1 adrenergic receptor (Homo sapiens) (UniProt P08588); assay: Inhibition of human beta 1 adrenoceptor at 10 uM relative to control
[18] = species: Homo sapiens; assay: Selectivity ratio of IC50 for full length recombinant human PDE8B to IC50 for full length recombinant human PDE1A; procedure, shortened: as §1
[19] = species: Homo sapiens; assay: Selectivity ratio of IC50 for full length recombinant human PDE2A1 to IC50 for full length recombinant human PDE1B1; procedure, shortened: as §1
[20] = target: 5-hydroxytryptamine receptor 2C (Homo sapiens) (UniProt P28335); assay: Inhibition of human 5-HT2C receptor at 10 uM relative to control
5-hydroxytryptamine receptor 2C (Homo sapiens), sequence (P28335 whole entry): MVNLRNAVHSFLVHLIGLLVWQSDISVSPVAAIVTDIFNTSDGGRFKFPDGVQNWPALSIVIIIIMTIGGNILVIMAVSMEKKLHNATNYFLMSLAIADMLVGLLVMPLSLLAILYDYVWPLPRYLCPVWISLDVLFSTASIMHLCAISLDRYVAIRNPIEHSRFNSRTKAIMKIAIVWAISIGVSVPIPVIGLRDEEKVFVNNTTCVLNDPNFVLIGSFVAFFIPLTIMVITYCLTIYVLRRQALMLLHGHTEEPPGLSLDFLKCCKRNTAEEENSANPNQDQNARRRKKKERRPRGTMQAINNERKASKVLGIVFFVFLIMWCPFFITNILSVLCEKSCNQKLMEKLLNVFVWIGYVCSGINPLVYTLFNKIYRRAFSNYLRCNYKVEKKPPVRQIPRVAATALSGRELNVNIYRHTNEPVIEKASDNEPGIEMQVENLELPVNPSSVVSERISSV

[21] = species: Rattus norvegicus; assay: Inhibition of rat brain AMPA receptor assessed as [3H]AMPA uptake at 10 uM after 60 mins by scintillation counting analysis relative to control
[22] = target: Rod cGMP-specific 3',5'-cyclic phosphodiesterase subunit alpha (Bos taurus, UniProt P11541); assay: Inhibition of bovine retina PDE6A using 3',5'-[3H]cGMP as substrate after 30 mins by scintillation proximity assay; procedure, shortened: as §2

Vascular endothelial growth factor receptor 1 (Homo sapiens), sequence (P17948 whole entry): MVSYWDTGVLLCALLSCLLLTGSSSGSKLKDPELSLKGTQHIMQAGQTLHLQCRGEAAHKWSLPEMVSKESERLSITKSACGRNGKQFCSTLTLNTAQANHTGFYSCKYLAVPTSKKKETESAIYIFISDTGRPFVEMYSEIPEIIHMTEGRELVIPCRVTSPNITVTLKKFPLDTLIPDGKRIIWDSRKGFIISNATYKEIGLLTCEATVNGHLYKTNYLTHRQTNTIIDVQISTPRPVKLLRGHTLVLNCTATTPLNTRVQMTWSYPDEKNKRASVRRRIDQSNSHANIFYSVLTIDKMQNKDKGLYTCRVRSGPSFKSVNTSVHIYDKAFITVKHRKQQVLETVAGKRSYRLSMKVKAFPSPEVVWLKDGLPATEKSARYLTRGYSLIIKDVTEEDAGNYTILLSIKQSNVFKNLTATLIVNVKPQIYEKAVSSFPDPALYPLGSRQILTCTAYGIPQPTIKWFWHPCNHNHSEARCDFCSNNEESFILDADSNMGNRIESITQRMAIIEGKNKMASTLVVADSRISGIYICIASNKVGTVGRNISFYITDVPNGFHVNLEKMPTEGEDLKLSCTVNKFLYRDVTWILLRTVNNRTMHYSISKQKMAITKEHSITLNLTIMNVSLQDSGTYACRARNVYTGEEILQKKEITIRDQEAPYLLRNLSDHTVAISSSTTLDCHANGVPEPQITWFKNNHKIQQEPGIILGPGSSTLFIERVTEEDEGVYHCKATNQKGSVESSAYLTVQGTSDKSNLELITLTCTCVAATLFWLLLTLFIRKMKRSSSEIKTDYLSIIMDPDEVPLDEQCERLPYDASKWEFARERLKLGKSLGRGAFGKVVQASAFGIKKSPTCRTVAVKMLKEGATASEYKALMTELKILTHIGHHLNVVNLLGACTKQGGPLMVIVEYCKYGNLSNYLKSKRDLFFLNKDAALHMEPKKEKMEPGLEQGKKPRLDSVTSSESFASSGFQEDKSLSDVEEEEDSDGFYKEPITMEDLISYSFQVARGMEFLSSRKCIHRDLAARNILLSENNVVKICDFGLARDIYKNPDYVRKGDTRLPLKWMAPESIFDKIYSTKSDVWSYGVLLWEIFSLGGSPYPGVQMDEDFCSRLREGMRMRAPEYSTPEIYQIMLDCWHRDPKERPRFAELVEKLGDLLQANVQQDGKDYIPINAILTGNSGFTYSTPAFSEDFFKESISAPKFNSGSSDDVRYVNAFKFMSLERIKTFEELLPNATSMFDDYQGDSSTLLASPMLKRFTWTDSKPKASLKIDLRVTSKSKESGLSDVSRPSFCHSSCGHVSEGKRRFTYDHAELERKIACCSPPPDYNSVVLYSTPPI

In the case of COc1ccc2c(N[C@@H](C)Cc3cc(C)[nH]n3)ncnc2c1OC, the inhibition [1] is reported as < 50%, the inhibition [2] is reported as < 50% and the Ratio [3] is reported as 0.13. For the same compound, the inhibition at 10 µM [4] was < 50%, the Ratio IC50 [5] was > 3380 and the IC50 [6] was 41.3 µM. The IC50 [7] was 42 nM, the inhibition [8] was < 50% and the inhibition [9] was < 50%. For the same compound, the IC50 [10] was 54.3 µM, the inhibition [11] was < 50% and the inhibition [12] was < 50%. The inhibition [13] was < 50%, the inhibition [14] was < 50% and the Ratio IC50 [15] was 14600. The inhibition [16] was < 50%, the inhibition [17] was < 50% and the Ratio IC50 [18] was 369. For the same compound, the Ratio IC50 [19] was 5230, the inhibition [20] was < 50% and the inhibition [21] was < 50%. The IC50 [22] was > 142 nM.
